Series [1] has as its system Rattus norvegicus. Put plainly: Antidiabetic activity in obese insulin resistant Zucker fa/fa rat assessed as decrease in insulin level in plasma administered qd for 7 days.
The target of series [2] is T1, Peroxisome proliferator-activated receptor gamma (Homo sapiens) (UniProt P37231).
T1 sequence (whole entry): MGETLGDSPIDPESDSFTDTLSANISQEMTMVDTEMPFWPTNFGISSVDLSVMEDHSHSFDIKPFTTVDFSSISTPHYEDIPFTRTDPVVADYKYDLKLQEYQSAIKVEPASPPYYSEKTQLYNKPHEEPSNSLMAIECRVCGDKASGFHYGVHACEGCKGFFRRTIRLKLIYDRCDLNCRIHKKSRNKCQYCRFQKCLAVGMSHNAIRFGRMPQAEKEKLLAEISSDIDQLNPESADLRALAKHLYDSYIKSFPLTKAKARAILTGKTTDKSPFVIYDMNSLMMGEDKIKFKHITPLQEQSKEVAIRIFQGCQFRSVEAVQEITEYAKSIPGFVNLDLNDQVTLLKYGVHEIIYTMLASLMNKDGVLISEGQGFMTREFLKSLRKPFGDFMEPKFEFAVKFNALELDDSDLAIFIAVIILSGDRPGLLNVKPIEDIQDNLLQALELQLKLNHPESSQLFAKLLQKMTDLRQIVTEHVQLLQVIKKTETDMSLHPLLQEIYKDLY
Put plainly: Binding affinity to human wild type PPARgamma LBD expressed in COS1 cells co-expressing GAL4 by scintillation proximity assay. The format is cell-based. Particulars: COS-1. On the technique in general: In a scintillation proximity assay essentially only radioactivity close to the scintillant gives light.

Series [3] has as its system COS-1. The experiment in a line: Binding affinity to human PPARgamma LBD Y473A mutant expressed in COS1 cells co-expressing GAL4 by scintillation proximity assay. The series is classed as cell-based.
For series [4], the system named is Rattus norvegicus. The experiment in a line: Antidiabetic activity in obese insulin resistant Zucker fa/fa rat assessed as decrease in free fatty acids level in plasma at 1 to 100 mg/kg qd for 7 days. The series is classed as functional, organism-based. In short, it runs like this: (§1)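 Obese insulin-resistant Zucker fa/fa rats (n = 8) dosed daily for 7 days with vehicle or compound. Tail-nick blood taken 1 day before dosing and 1 day after the seventh dose; plasma insulin by rat insulin RIA, free fatty acids and triglyceride by enzymatic kits per manufacturer instructions.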

Series [5] concerns Rattus norvegicus. The experiment in a line: Antidiabetic activity in obese insulin resistant Zucker fa/fa rat assessed as decrease in triglyceride level in plasma at 1 to 100 mg/kg qd for 7 days. The series is classed as functional, organism-based. The procedure, abridged:
as §1

Series [6] relates to Rattus norvegicus. The experiment in a line: Antidiabetic activity in obese insulin resistant Zucker fa/fa rat assessed as decrease in insulin level in plasma at 1 to 100 mg/kg qd for 7 days. The series is classed as functional, organism-based. The procedure, abridged:
as §1

Series [7] can be described thus: AUC in db/db C57BLKS/J-m +/+ Leprdb mouse at 10 mg/kg, po qd for 10 days measured on day 11. The format is ADME, organism-based. Further details: dose 10 mg/kg, route oral. Conditions: plasma. In short, it runs like this:
(§2)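 Male db/db (C57BLKS/J-m +/+Leprdb) mice aged 12−13 weeks, seven per group, gavaged once daily with compound in 0.25% methylcellulose vehicle. Total compound exposure measured at study end: plasma acidified with 0.5 M formate buffer pH 3.0, protein precipitated with acetonitrile, quantified by LC−MS−MS against calibration curves in control plasma.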

Series [8] concerns Mus musculus. Put plainly: Toxicity in po dosed db/db C57BLKS/J-m +/+ Leprdb mouse assessed as increase in water content of epididymal fat pad administered qd for 10 days measured on day 11 by vaccum drying method. The format is organism-based. Particulars: in vivo, 240 h. The procedure, abridged:
(§3)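 Male db/db mice, seven per group, gavaged daily in 0.25% methylcellulose; after day 11 dosing epididymal fat pads excised, weighed, vacuum centrifugal-dried over 24 h, reweighed to give water content; mean of seven determinations.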

The test system of series [9] is Mus musculus. The experiment in a line: Antidiabetic activity in db/db C57BLKS/J-m +/+ Leprdb mouse assessed as reduction of glucose level at 10 mg/kg, po qd for 10 days measured on 11 relative to control. The format is functional. Further details: scale not given: the % may be the effect or the level left. In short, it runs like this:
(§4)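 Male db/db (C57BLKS/J-m +/+Leprdb) mice, 12−13 weeks old, seven per group, chow and water freely available; once-daily oral gavage in 0.25% methylcellulose vehicle for 11 days. Tail blood drawn just before next dose on days 0, 4, 7 and 11 for plasma glucose. Value is percent correction versus vehicle control; mean of n = 7; rosiglitazone 10 mpk positive control.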

Series [10] can be described thus: Drug uptake in db/db C57BLKS/J-m +/+ Leprdb mouse at 10 mg/kg, po qd for 10 days measured in day 11 by LC-MS/MS analysis. Further details: dose 10 mg/kg, route oral. Conditions: in vivo. The format is ADME, organism-based. In short, it runs like this:
as §2

Series [11] in a line: Oral bioavailability in rat at 2 mg/kg by LC-MS/MS analysis. The series is classed as ADME, organism-based. Particulars: in vivo. The procedure, abridged: (§5)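 Rat pharmacokinetics: 2 mpk oral in 5% methylcellulose, 0.5 mpk iv in ethanol/PEG400/water (1/4/5). Blood sampled at set intervals; plasma acidified with 0.5 M formate buffer pH 3.0, acetonitrile-precipitated, quantified by LC−MS−MS against spiked control-plasma calibration curves.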

A short description of series [12]: Half life in rat at 0.5 mg/kg, iv and 2 mg/kg, po by LC-MS/MS analysis. The format is ADME, organism-based. Conditions: in vivo. In short, it runs like this: as §5
The test system of series [13] is Rattus norvegicus. Put plainly: Plasma clearance in rat at 0.5 mg/kg, iv and 2 mg/kg, po by LC-MS/MS analysis. The format is ADME, organism-based. Conditions: in vivo. In short, it runs like this: as §5
In series [14] the target is T2, Peroxisome proliferator-activated receptor alpha (Homo sapiens, UniProt Q07869).
T2 sequence (Q07869 whole entry): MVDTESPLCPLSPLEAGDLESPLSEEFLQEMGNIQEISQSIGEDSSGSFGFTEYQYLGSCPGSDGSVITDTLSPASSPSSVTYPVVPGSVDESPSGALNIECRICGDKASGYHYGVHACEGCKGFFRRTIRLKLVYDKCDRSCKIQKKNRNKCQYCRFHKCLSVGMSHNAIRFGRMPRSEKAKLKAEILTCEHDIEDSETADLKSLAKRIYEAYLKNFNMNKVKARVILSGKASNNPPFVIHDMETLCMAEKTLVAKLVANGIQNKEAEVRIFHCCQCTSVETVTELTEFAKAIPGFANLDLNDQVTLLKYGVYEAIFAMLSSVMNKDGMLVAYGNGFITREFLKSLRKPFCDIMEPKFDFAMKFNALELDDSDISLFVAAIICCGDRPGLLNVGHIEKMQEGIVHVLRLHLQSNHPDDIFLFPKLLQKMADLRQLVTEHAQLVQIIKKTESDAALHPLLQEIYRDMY
The experiment in a line: Binding affinity to human PPARalpha expressed in COS-1 by scintillation proximity assay. In short, it runs like this:
(§6)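 Scintillation proximity binding assay on PPAR receptors giving IC50; mean of three determinations.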

For series [15], the system named is Rattus norvegicus. Put plainly: Dose normalized AUC in rat at 2 mg/kg, po by LC-MS/MS analysis. Further details: dose 2 mg/kg, route oral. Conditions: in vivo. The format is ADME, organism-based. In short, it runs like this:
as §5

Series [16] deals with Mus musculus. Put plainly: Toxicity in db/db C57BLKS/J-m +/+ Leprdb mouse assessed as increase in water content of epididymal fat pad at 10 to 50 mg/kg, po qd for 10 days measured on day 11 by vaccum drying method. The format is organism-based. Further details: dose 10-50 mg/kg, route oral. Particulars: in vivo, 240 h. The procedure, abridged:
as §3

In series [17] the target is T3, Peroxisome proliferator-activated receptor gamma (Homo sapiens, UniProt P37231).
T3 sequence (P37231 whole entry): T1 sequence (whole entry)
The experiment in a line: Agonist activity at human PPARgamma expressed in COS-1 cells co-expressing with Gal4 by transactivation assay. The format is functional, cell-based. The procedure, abridged: (§7)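 GAL4-PPAR chimeric receptor transactivation in transiently co-transfected COS-1 cells with a GAL4-responsive reporter; potency as EC50 and maximum activation expressed relative to rosiglitazone; triplicate, mean reported.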

For series [18], the target named is T4, Peroxisome proliferator-activated receptor delta (Homo sapiens, UniProt Q03181).
T4 sequence (Q03181 whole entry): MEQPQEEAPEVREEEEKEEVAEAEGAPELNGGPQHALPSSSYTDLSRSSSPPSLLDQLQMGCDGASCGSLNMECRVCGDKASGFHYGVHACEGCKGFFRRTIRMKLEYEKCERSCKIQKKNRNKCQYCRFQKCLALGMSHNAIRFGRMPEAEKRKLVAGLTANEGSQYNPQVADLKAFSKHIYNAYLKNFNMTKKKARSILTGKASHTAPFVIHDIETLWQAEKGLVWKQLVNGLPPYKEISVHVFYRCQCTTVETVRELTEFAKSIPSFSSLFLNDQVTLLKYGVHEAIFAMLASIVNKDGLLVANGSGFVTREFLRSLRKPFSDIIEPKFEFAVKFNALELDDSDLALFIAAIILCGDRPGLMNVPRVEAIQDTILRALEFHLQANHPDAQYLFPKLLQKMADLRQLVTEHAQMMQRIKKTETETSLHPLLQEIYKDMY
The experiment in a line: Binding affinity to PPARdelta by scintillation proximity assay. The procedure, abridged: as §6

Series [19] has as its target T3, Peroxisome proliferator-activated receptor gamma. Put plainly: Binding affinity to human PPARgamma by scintillation proximity assay. The procedure, abridged: as §6
The target in series [20] is T1, Peroxisome proliferator-activated receptor gamma (Homo sapiens). The experiment in a line: Agonist activity at human PPARgamma expressed in COS-1 cells co-expressing with Gal4 by transactivation assay relative to rosiglitazone. The series is classed as functional, cell-based. The procedure, abridged:
as §7

For series [21], the system named is Mus musculus. The experiment in a line: Antidiabetic activity in db/db C57BLKS/J-m +/+ Leprdb mouse assessed as reduction of glucose level at 20 mg/kg, po qd for 10 days measured on 11 relative to control. The format is functional. Further details: scale not given: the % may be the effect or the level left. The procedure, abridged: as §4
The target in series [22] is T3, Peroxisome proliferator-activated receptor gamma. Put plainly: Partial agonist activity at human PPARgamma LBD assessed as activation of Src-1 by HTRF assay. The format is functional. (In TR-FRET formats the signal depends on donor and acceptor labels being close together.)
Series [23] shares this target. Put plainly: Partial agonist activity at human PPARgamma LBD assessed as activation of CBP1-453 by HTRF assay. The format is functional.
The target is the same in series [24]. Put plainly: Partial agonist activity at human PPARgamma LBD assessed as activation of PBP by HTRF assay. The format is functional.
The target is the same in series [25]. Put plainly: Partial agonist activity at human PPARgamma LBD assessed as activation of PGC1 by HTRF assay. The format is functional.

We go through three compounds from ChEMBL document CHEMBL1944523, “Benzimidazolones: a new class of selective peroxisome proliferator-activated receptor γ (PPARγ) modulators” (J Med Chem, 2011).

Structures are written as SMILES. Activity calls are given as the source filed them. No cut-off for these calls is given here.

Consider `CN(CCOc1ccc(CC2SC(=O)NC2=O)cc1)c1ccccn1` (centres undefined) [ROSIGLITAZONE], for which the ED50 in series [1] is 312 µM·h. Moreover, the result in series [2], in [4], in series [5] and in series [6] was Active. Moreover, the result in series [3] was inactive. Moreover, the area under the curve (AUC) – broadly, concentration integrated over time – at 240 h in series [7] stood at 220 µM·h. The results for the Activity entry in series [8] and in series [9] were “Dose-dependent effect” and 60%, respectively.

For `C[C@]1(c2cccc(Cn3c(=O)n(-c4noc5cc(Cl)ccc45)c4ccccc43)c2)OC(O)=NC1=O`, the AUC at 240 h in [10] came out at 1160 µM·h. For the same compound, the bioavailability in series [11] stood at 117%. For the same compound, the half-life (in general, how long it takes for the measured level to halve) in [12] was 3 h. This compound also gave a clearance in [13] of 26.5 mL/min/kg. Moreover, the IC50 (usually the concentration at which inhibition is half-maximal) in [14] was over 50000 nM; in series [18], over 50000 nM; in [19], 49.1 nM. The same compound gave an AUC/dose in series [15] of 1.9 µM·kg·h/mg. For the same compound, the Activity result in series [16] is listed as “Non-toxic”. Further, in series [17], the midpoint of the response, the EC50, lay at 102 nM.

With `COc1ccc2c(-n3c(=O)n(Cc4cc([C@@]5(C)OC(=O)NC5=O)ccc4Cl)c4ccccc43)noc2c1`, the Emax in series [20] worked out at 26%. The AUC at 240 h in [10] was 104 µM·h. Also, the Activity in series [21] is given as 29%. Also, the concentration giving a half-maximal response (EC50) (usually the concentration at which the effect is half-maximal) was over 50000 nM in series [22]; over 50000 nM in series [23]; 1820 nM in series [24]; 2 nM in series [25]; 9.1 nM in [17]. Moreover, in series [11], the bioavailability is 49%. For the same compound, the half-life in series [12] is 3.8 h. The clearance in [13] came to 29.7 mL/min/kg. In addition, the IC50 is over 50000 nM in series [14], over 50000 nM in series [18] and 9.9 nM in series [19]. This compound gave an AUC/dose in series [15] of 0.8 µM·kg·h/mg.
